Sampled rows, rich in hits. Any-hit rate of the full collection: about 3.4%.
MIN6 prolif = inducers of MIN6 beta-cell proliferation, primary screen, ATP luminescence, uHTS | actives 0.29% (n = 330,000) | proliferation, % at 10 µM | AID 2380, 2010 | MIN6 cells proliferation, ATPlite luminescence, 48 h; cells starved in 0.2% serum; 100% = growth in 10% serum;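 active = compounds whose signal lies at least 3.5 SD above the mean of all wells on their plate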
m5-HT2A agonist = mouse Htr2a agonists via beta-arrestin recruitment, primary screen, cell-based, luminescence. 5-hydroxytryptamine receptor 2A (Mus musculus), P35363. CHO-K1 mHTR2A beta-arrestin complementation; percent of 30 µM serotonin response. activation, % at 7.6 µM. actives 0.66% (n = 360,000);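 active = activation above a run cutoff, the mean activation of all tested compounds plus 3 SD, cut at about 14% in these data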
Target sequence (P35363 whole entry, looked up): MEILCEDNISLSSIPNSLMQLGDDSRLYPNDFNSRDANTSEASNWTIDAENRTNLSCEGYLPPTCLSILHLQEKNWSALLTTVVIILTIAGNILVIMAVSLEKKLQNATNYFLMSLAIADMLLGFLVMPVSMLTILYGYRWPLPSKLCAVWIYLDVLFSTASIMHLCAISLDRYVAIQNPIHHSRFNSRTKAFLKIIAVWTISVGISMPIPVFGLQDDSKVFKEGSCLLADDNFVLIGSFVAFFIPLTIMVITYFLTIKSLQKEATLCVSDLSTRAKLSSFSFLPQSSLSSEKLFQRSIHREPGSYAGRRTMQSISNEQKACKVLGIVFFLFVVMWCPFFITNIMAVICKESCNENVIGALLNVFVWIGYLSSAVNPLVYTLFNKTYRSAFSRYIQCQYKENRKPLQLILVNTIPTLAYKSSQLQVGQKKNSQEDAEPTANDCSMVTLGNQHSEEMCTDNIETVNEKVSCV
TMEM16A act = TMEM16A chloride channel activators or potentiators, primary screen, cell-based, HTS | HEK293 TMEM16A/YFP-H148Q/I152L, iodide quench fluorescence; active compounds read low | B-score at 10 µM | actives 0.3% (n = 340,000) | AID 623877, 2012;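 active = fluorescence-ratio B-score plate-corrected deviation score at least 3 library SD below zero, with starting fluorescence score within 5 deviations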;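 note: channel opened by trigger with iodide after compound preincubation; score built on the fluorescence ratio of max minus min over baseline; more negative score means more quench and so TMEM16A activation or potentiation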
MC4R antag cAMP = MC4R antagonists of cAMP signaling, primary screen, cell-based, TR-FRET, antagonist arm of biased-ligand search; inhibition, % at 6.5 µM; MC4R-expressing cells, MTII-stimulated cAMP, LANCE TR-FRET; Melanocortin receptor 4 (Homo sapiens), P32245; AID 540295, 2011; actives 0.48% (n = 360,000);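 active = inhibition above its plate's cutoff, the mean of tested wells on that plate plus 3 SD, cut at about 29% in these data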
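Material: U2OS-MC4R stable cell line | Reagent: Melanotan II challenge after compound preincubation | Doses: One concentration, 6.5 µM nominal | Incubation: 30-min compound preincubation, 1-h Melanotan II challenge, 1-h detection, room temperature | Signal: TR-FRET cAMP assay | Replicates: One well per compound, no replicates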
MC4R ag barr = MC4R agonists recruiting beta-arrestin, primary screen, cell-based, luminescence, agonist arm of biased-ligand search; U2OS MC4R beta-arrestin complementation; percent of melanotan II response, DMSO zero; activation, % at 8.9 µM; actives 0.98% (n = 360,000);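 active = activation above a per-plate cutoff, the mean activation of sample wells on that plate plus 3 SD, cut at about 8% in these data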
TMEM16A inh = TMEM16A chloride channel inhibitors, primary screen, cell-based, HTS; Anoctamin-1 (Mus musculus), Q8BHY3; actives 1.2% (n = 310,000); HEK293 TMEM16A/YFP iodide influx fluorescence, ionomycin; normalized B-score (activity score, 25-100; higher = stronger inhibition) at 10 µM;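 active = ratio plate-corrected score three or more library SD toward inhibition, starting fluorescence score within five deviations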;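 note: score derived from kinetic fluorescence span divided by baseline fluorescence per well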
TMEM16A reconf = TMEM16A chloride channel inhibitors, confirmation, cell-based, re-confirmation | shares compounds with TMEM16A inh | inhibition, % at 10 µM | HEK293 TMEM16A/YFP-H148Q, iodide quench fluorescence; ionomycin added to raise cell calcium | AID 652189, 2013 | actives 39% (n = 2,300);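 active = mean duplicate percent inhibition, scaled so buffer wells are 0 and the reference blocker 100, over three buffer SD above buffer mean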
HEK293 Ca mobil = calcium mobilization in TMEM16A/YFP HEK293 cells, confirmation, counter-screen for TMEM16A inhibitor project; shares compounds with TMEM16A inh; Fluo4 calcium mobilization; calcium response (% of ionomycin), % at 10 µM; actives 2% (n = 2,300); AID 652231, 2013;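 active = duplicate-averaged calcium signal over 20% of the ionomycin maximum, relative to buffer baseline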;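 note: each well's signal is peak minus trough fluorescence divided by its pre-addition baseline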
YFP-HEK293 quench = iodide YFP quench changes in parental YFP-HEK293, counter-screen for TMEM16A inhibitor project, cell-based. shares compounds with TMEM16A inh. ionomycin. YFP ratio F(max-min)/F0 at 10 µM. 2,300 tested, under 10 active. AID 652233, 2013;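 active = yellow fluorescent protein signal ratio exceeding the buffer control mean by over 5 SD of those controls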;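 note: ratio is mean of duplicate wells from kinetic YFP trace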
ClC-1 inh = ClC-1 chloride channel inhibition, selectivity assay for TMEM16A inhibitor project, cell-based, voltage-dependent ClC-1 | shares compounds with TMEM16A inh | CHO ClC-1-YFP, iodide influx fluorescence quench; iodide control reads 0, buffer control 100 | ratio percent, % at 10 µM | 2,300 tested, under 10 active | AID 652236, 2013;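 active = duplicate-mean ratio percent above the mean of iodide-only control wells, which defines zero, plus 5 of their SD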;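 note: higher percent means stronger block of ClC-1 iodide influx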
A number is an active result; – = inactive; · = no result given.

SMILES	MIN6 prolif	m5-HT2A agonist	TMEM16A act	MC4R antag cAMP	MC4R ag barr	TMEM16A inh	TMEM16A reconf	HEK293 Ca mobil	YFP-HEK293 quench	ClC-1 inh
COc1ccc(-n2c(=O)cc(N3CCN(c4ccccc4F)CC3)[nH]c2=O)cc1	–	–	–	–	–	25	–	–	–	–
NC(=O)C1CCCN(S(=O)(=O)c2ccc3ccccc3c2)C1 (centres undefined)	–	–	–	–	–	–	·	·	·	·
COC1OC(c2ccccc2)=C(c2cnc(N)nc2)c2ccc(F)cc21 (centres undefined)	·	–	·	·	·	·	·	·	·	·
COc1ccccc1-c1noc(CCC(=O)Nc2cccc(C(F)(F)F)c2)n1	–	–	–	–	–	100	–	–	–	–
COc1ccc(NC(=O)c2ccc(CN3CCN(c4ccccc4)CC3)cc2)cc1	–	–	–	–	–	–	·	·	·	·
N#Cc1ccc(CN2CCN(C(=O)CN3C(=O)NC4(CCCC4)C3=O)CC2)cc1	–	–	–	–	–	·	·	·	·	·
CC(=O)NC(c1ccccc1)c1nc(-c2ccc(C)c(C)c2)cs1 (centres undefined)	·	–	·	–	–	·	·	·	·	·
C/C(=N\OC(=O)NC1CCCCC1)c1sc(-c2ccccc2)nc1C	–	–	–	–	–	25	25%	–	–	–
CN(C)S(=O)(=O)c1cccc(N=C2SCCN2Cc2ccccc2)c1	–	–	–	–	–	100	36%	–	–	–
COc1ccc(C(CNC(=O)C2CC(=O)N(Cc3ccccc3)C2)N2CCOCC2)cc1 (centres undefined)	–	–	–	–	–	·	·	·	·	·
COc1ccc(C(=O)C2CCCN(Cc3ccc4c(c3)OCCO4)C2)cc1F (centres undefined)	–	–	–	–	–	–	·	·	·	·
CCc1ccc(S(=O)(=O)N2CCCC(N3CCN(c4ccc(OC)cc4)CC3)C2)cc1 (centres undefined)	–	–	–	–	–	–	·	·	·	·
CC(NCCc1ccc(O)cc1)C(O)c1ccc(O)cc1 (centres undefined)	–	–	–	–	–	100	–	–	–	–
COc1ccc2cc([C@H](C)C(=O)N(C)Cc3ccccc3N3CCCC3)ccc2c1	–	–	–	–	–	–	22%	–	–	–
O=C1OC(c2ccccc2)=N/C1=C/c1cccc(OC(=O)c2cccs2)c1	–	–	–	–	–	25	–	–	–	–
CC(C)C[C@@H]1Cc2[nH]c(=S)[nH]c(=O)c2[C@H](C)O1	·	–	·	·	·	·	·	·	·	·
CCOC(=O)c1c(NC(=O)C(C)N2CCN(C(=O)c3ccco3)CC2)sc2c1CCCC2 (centres undefined)	–	–	–	–	–	25	–	–	–	–
CCc1nn(C(C)C(=O)NCCN2CCN(c3cccc(C)c3C)CC2)c(=O)c2cc3occc3n12 (centres undefined)	–	–	–	–	–	–	–	–	–	–
Cc1csc(SCC(=O)Nc2nncs2)n1	–	–	–	–	–	–	·	·	·	·
CCCCOC(=O)c1ccc(NC(=O)C(=O)NCc2cccnc2)cc1	–	–	–	–	–	25	–	–	–	–
CC(Oc1ccc(Cl)cc1Cl)c1nc(-c2ccc(NC(=O)c3cccnc3)cc2)no1 (centres undefined)	–	–	–	–	–	25	–	–	–	–
CC(C)c1cc(C(=O)N2CCCC(CCC(=O)NCc3ccccc3F)C2)n(C)n1 (centres undefined)	–	–	–	–	–	100	–	–	–	–
CC(C)(C)c1ccc(-c2noc(CCC(=O)Nc3cccnc3)n2)cc1	–	–	–	–	–	100	18.0%	–	–	–
Cc1ccsc1/C=N/Nc1ncc(Cl)cc1Cl	–	–	–	–	–	100	40%	–	–	–
CN1CCCC1CCNc1ccc2sc3ccccc3c(=O)c2c1 (centres undefined)	–	–	–	–	–	–	–	–	–	–
SMILES	MIN6 prolif	m5-HT2A agonist	TMEM16A act	MC4R antag cAMP	MC4R ag barr	TMEM16A inh	TMEM16A reconf	HEK293 Ca mobil	YFP-HEK293 quench	ClC-1 inh
Cc1ccc(S(=O)(=O)N2CCC(C(=O)OCc3ccccc3)CC2)cc1C	–	–	–	–	–	25	–	–	–	–
Cc1nn(C2CCS(=O)(=O)C2)c(C)c1CN(C)C(=O)c1ccc(F)cc1 (centres undefined)	·	–	·	–	–	·	·	·	·	·
Cc1cc(NC(=O)COC(=O)c2ccccc2O)no1	–	–	–	–	–	·	·	·	·	·
CC(=O)c1ccc(C(=O)Nc2ccc3c(c2)C(=O)NC3=O)cc1	–	–	–	–	–	–	·	·	·	·
CC(C)c1ccccc1OCC(=O)Nc1ccc2[nH]ncc2c1	–	–	–	–	–	–	·	·	·	·
Nc1c(Cl)cc(C2=NCCn3c2c2ccc(C(F)(F)F)cc2[n+]3[O-])cc1Cl	–	–	–	–	–	–	·	·	·	·
CCN1C(=O)[C@H]2[C@@H](c3ccc(-c4ccc(F)cc4)cc3)N[C@@](CC(C)C)(C(=O)OC)[C@H]2C1=O	–	–	–	–	–	–	·	·	·	·
CCC(=O)N1CCCc2cc(S(=O)(=O)N3CCN(c4ccccn4)CC3)ccc21	–	–	–	–	–	–	·	·	·	·
CC(C)(C)NC(=O)C1c2ccccc2OCC(=O)N1CCc1ccccc1 (centres undefined)	·	–	·	·	·	·	·	·	·	·
O=C(OCCN1CCN(c2ncc(C(F)(F)F)cc2Cl)CC1)c1ccc(Cl)cc1	–	–	–	–	–	100	–	–	–	–
CCOC(=O)C1CN(S(=O)(=O)c2ccc(C)cc2)C1	–	–	–	–	–	–	·	·	·	·
CCOc1cc(C)cc2oc(=O)cc(-c3ccccc3)c12	–	–	–	–	–	25	–	–	–	–

Assay outcomes from PubChem.
